Laboratory results reported in article PMC4075987 (Biochemistry, 2014).
“Also recorded” adds a separate entry of the source. Read-outs that look alike come from different tables or passages of the source. Blank lines part the entries; values can stand above or below the compound they belong to. Square brackets hold non-standard residues; d marks the D form. Peptide text beside a SMILES is read from it. Orn(N5-OH,N5-Ac) = CC(=O)N(O)CCC[C@H](N)C(=O)O

Legend:
apo-FbpABp [1] = target: T1, apo-FbpABp (Bordetella pertussis, UniProt Q7VXW9); format: binding
T1 sequence (Q7VXW9 31-349): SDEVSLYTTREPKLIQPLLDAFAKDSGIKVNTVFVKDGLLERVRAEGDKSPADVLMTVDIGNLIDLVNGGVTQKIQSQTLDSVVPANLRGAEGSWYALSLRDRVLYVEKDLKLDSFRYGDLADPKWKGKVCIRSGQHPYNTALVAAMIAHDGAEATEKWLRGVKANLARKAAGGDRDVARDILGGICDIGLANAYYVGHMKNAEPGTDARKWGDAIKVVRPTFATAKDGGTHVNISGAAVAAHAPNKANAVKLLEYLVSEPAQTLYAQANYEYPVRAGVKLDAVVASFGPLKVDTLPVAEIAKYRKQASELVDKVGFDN

apo-FbpABp [2] = target: T1, apo-FbpABp; details: pH 6.5, 50 mM MES, 100 mM NaCl; monitored 3 h
FbpABp = format: binding, Bordetella pertussis; details: absence of a suitable synergistic anion
How it was run: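 Recombinant B. pertussis FbpA was made periplasmically in B. bronchiseptica ΔfbpA grown in iron-depleted Stainer–Scholte medium at 35 °C, then osmotic-shock extracted and DEAE-purified. Apo-protein took 50 equiv carbonate/oxalate (30 min) then 10 equiv Fe(ClO4)3 (overnight, 4 °C, filtered), or 10 equiv citrate/NTA then 2 equiv 1:1 Fe-anion. Iron was titrated to maximal CT band, dialysed, then competed against EDTA; pH 6.5 MES/NaCl.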

apo-FbpABp [3] = target: T1, apo-FbpABp; assay: UV-vis spectral difference experiment between apo-DFB and apo-FbpABp; format: binding; details: results not shown
[4] = read-out: Kd (apparent Fe3+-siderophore/apo-FbpABp dissociation constant, eq 3), ferric siderophore complex, one-site model, 50 mM MES, 100 mM NaCl, pH 6.5, room temperature

Compound: ferric-alcaligin [Fe2(ALC)3]
Qmax (maximum % quenching) (apo-FbpABp [1]; ferric siderophore complex, emission 352 nm, excitation 297 nm, pH 6.5): ~80% | blue shift of FbpABp emission band (apo-FbpABp [1]; on addition of ferric siderophore to apo-FbpABp): ~8 nm | Kd (apo-FbpABp [1]; [4]): 130 ± 40 nM | change of ferric siderophore CT band after addition of apo-FbpABp (apo-FbpABp [2]): shift in λmax from 428 nm (CT band for Fe2ALC3) to 410 nm; also recorded: λmax shifted from 428 to 410 nm

Compound: O=C1CCC(=O)N(O)CCC(O)CNC(=O)CCC(=O)N(O)CCC(O)CN1 (centres unmarked) [ALC, alcaligin]
Kd (apo-FbpABp [1]; [4]): ~100 nM

Compound: CC(=O)N(O)CCCCCNC(=O)CCC(=O)N(O)CCCCCNC(=O)CCC(=O)N(O)CCCCCN [DFB, desferrioxamine B]
Kd (apo-FbpABp [1]): ~1000 nM | binding of apo-siderophore by apo-FbpABp (apo-FbpABp [3]): not able to bind an apo-siderophore effectively

Continued, values first:

Kd (apo-FbpABp [1]): ~1000 nM | quenching of apo-protein fluorescence emission band by apo-siderophore (apo-FbpABp [1]; apo-siderophore, final protein:apo-siderophore 1:4 (ALC), 1:2 (ENT)): < 16%
Compound: O=C(N[C@H]1COC(=O)[C@@H](NC(=O)c2cccc(O)c2O)COC(=O)[C@@H](NC(=O)c2cccc(O)c2O)COC1=O)c1cccc(O)c1O [ENT, enterobactin]

Kd (apo-FbpABp [1]; [4]): ~1000 nM
Compound: CC(=O)N([O-])CCC[C@@H]1NC(=O)CNC(=O)CNC(=O)CNC(=O)[C@H](CCCN([O-])C(C)=O)NC(=O)[C@H](CCCN([O-])C(C)=O)NC1=O.[Fe+3] [FC, ferrichrome] (cyclo(GGG[Orn(N5-OH,N5-Ac)][Orn(N5-OH,N5-Ac)][Orn(N5-OH,N5-Ac)]))

Fe3+ sequestration by FbpABp (FbpABp): No Fe^3+ sequestration was observed
Compound: [Fe+3] [Fe^3+, Ferric iron]
